This note sets out measurements from ChEMBL document CHEMBL1153963, “Phenanthrene-based tylophorine-1 (PBT-1) inhibits lung cancer cell growth through the Akt and NF-kappaB pathways” (J Med Chem, 2009).

Calls of active or inactive are those of the source. The rule behind the calls is not given here.

Assay [1] deals with CL1-0. Briefly: Inhibition of TNF-alpha-induced NF-kappaB transcriptional in human CL1-0 cells by luciferase reporter gene assay. Format: cell-based. The procedure, abridged:
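CL1-0 cells transiently co-transfected with pNF-κB-Luc (0.2 µg) and pSV-β-galactosidase (1 µg) via lipofectamine; after 20 h switched to serum-free medium, pretreated 1 h, then stimulated with TNF-α for 4 h; luciferase normalized to β-galactosidase; n=3 independent transfections, mean ± SD.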

The subject of assay [2] is CL1-0. Nature of the assay: Growth inhibition of human CL1-0 cells at >0.25 ug/mL. Type of assay: functional, cell-based.
The nature of assay [3]: Cell cycle arrest in human CL1-0 cells assessed as accumulation at G0/G1 phase after 24 hrs by flow cytometry. Type of assay: functional, cell-based. The procedure, abridged:
(§1)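 CL1-0 cells seeded at 2×10^5 per 60 mm dish, incubated 24 h, then exposed to various drug concentrations for 2, 6, 12, 16 or 24 h. Harvested cells fixed in cold 70% ethanol at 4 °C for 16 h, treated with RNase A (20 µg/mL, 37 °C, 30 min), stained with propidium iodide (50 µg/mL, 4 °C, 30 min), analysed at once by flow cytometry for phase distribution.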
In general terms: In flow cytometry, cells or beads pass a laser one at a time.

A short description of assay [4]: Cell cycle arrest in human CL1-0 cells assessed as accumulation at G2/M phase after 24 hrs by flow cytometry. Format: functional, cell-based. An outline of the steps:
as §1

Assay [5] concerns the target RAC-alpha serine/threonine-protein kinase (Homo sapiens) (UniProt P31749). Briefly: Inhibition of AKT phosphorylation in human CL1-0 cells by Western blot. Format: cell-based. The procedure, abridged: (§2)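 Western blot of CL1-0 cells after 24 h at increasing concentrations; probed for p-Akt, Akt and IκB; 50 µg lysate on 10% SDS-PAGE, HRP secondary, chemiluminescence on film.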
Background: Immunoblotting shows a protein as a band on a membrane.

The test system of assay [6] is CL1-0. Briefly: Decrease in IkappaB protein level in TNF-alpha-stimulated human CL1-0 cells by Western blot. Format: functional, cell-based. An outline of the steps: (§3)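 CL1-0 cells serum-starved overnight, pretreated with various drug concentrations, then stimulated with TNF-α for 4 h. Lysates (50 µg) resolved by 10% SDS-PAGE, blotted, probed with specific antibodies in TBS pH 7.5/0.05% Tween 20/5% milk, HRP secondaries, chemiluminescent film detection; a representative blot shown.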

The subject of assay [7] is CL1-0. Briefly: Cytotoxicity against human CL1-0 cells assessed as disruption of cell morphology after 48 hrs. Type of assay: functional, cell-based.
The nature of assay [8]: Cell cycle arrest in human CL1-0 cells assessed as decrease in accumulation at G0/G1 phase by flow cytometry. Format: functional, cell-based. To be noted: TDE = time-dependent effect. The procedure, abridged:
as §1

Assay [9] can be described thus: Cell cycle arrest in human CL1-0 cells assessed as accumulation at G2/M phase after 2 hrs by flow cytometry. Format: functional, cell-based. An outline of the steps: as §1
The test system of assay [10] is CL1-0. Nature of the assay: Increase in IkappaB protein level in human CL1-0 cells by Western blot. Format: functional, cell-based. The procedure, abridged: as §2
The nature of assay [11]: Cell cycle arrest in human CL1-0 cells assessed as accumulation at G2/M phase after 16 hrs by flow cytometry. Type of assay: functional, cell-based. The procedure, abridged:
as §1

Assay [12] has as its system CL1-0. Briefly: Suppression of colony formation of human CL1-0 cells assessed as reduction of cell colonies after 10 to 14 days. Type of assay: functional, cell-based.
Assay [13] has as its target T1, Inhibitor of nuclear factor kappa-B kinase subunit beta (Homo sapiens) (UniProt O14920).
T1 sequence (whole entry): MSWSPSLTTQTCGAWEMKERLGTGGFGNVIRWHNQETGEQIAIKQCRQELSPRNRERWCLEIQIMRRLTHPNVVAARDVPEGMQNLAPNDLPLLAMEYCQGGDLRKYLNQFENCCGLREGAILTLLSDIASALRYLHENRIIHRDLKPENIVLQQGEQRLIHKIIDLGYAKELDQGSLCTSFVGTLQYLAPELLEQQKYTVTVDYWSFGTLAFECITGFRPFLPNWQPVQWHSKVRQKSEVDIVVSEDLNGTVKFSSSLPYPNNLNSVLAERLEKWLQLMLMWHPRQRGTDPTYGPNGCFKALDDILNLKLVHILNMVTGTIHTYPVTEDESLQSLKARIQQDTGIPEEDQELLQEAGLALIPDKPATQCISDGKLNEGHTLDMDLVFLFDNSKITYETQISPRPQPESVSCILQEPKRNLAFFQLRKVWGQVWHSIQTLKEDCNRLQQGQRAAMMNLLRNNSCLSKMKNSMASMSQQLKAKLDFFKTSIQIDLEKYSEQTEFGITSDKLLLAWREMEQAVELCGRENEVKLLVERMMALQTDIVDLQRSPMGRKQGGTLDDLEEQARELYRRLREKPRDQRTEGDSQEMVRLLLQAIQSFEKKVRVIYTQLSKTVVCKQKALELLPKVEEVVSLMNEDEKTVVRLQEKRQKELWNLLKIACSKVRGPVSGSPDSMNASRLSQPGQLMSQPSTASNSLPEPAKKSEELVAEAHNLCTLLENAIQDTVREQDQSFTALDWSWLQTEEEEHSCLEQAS
Briefly: Effect on IKK-beta activity in TNF-alpha-stimulated human CL1-0 cells by Western blot. Type of assay: cell-based. An outline of the steps: as §3

Assay [14] concerns CL1-0. Nature of the assay: Decrease in COX2 protein level in TNF-alpha-stimulated human CL1-0 cells by Western blot. Format: functional, cell-based. The procedure, abridged: as §3
The nature of assay [15]: Cell cycle arrest in human CL1-0 cells assessed as accumulation at S phase after 24 hrs by flow cytometry. Format: functional, cell-based. The procedure, abridged:
as §1

A short description of assay [16]: Cell cycle arrest in human CL1-0 cells assessed as accumulation at G0/G1 phase after 16 hrs by flow cytometry. Type of assay: functional, cell-based. An outline of the steps:
as §1

The nature of assay [17]: Cell cycle arrest in human CL1-0 cells assessed as accumulation at S phase after 2 hrs by flow cytometry. Type of assay: functional, cell-based. The procedure, abridged:
as §1

The subject of assay [18] is CL1-0. Nature of the assay: Effect on p27 protein expression in human CL1-0 cells at 0.5 ug/mL after 24 hrs by Western blot. Type of assay: functional, cell-based. An outline of the steps:
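CL1-0 cells exposed to rising concentrations for 24 h, or to 0.5 µg/mL over a time course; 50 µg lysate resolved by 10% SDS-PAGE, blotted, probed with cyclin/CDK-inhibitor antibodies in TBS-Tween/5% milk, HRP secondary, chemiluminescent film detection.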

Assay [19] can be described thus: Cell cycle arrest in human CL1-0 cells assessed as increase in accumulation at G2/M phase by flow cytometry. Type of assay: functional, cell-based. To be noted: TDE = time-dependent effect. An outline of the steps:
as §1

Chain of RAC-alpha serine/threonine-protein kinase (Homo sapiens) (P31749 whole entry): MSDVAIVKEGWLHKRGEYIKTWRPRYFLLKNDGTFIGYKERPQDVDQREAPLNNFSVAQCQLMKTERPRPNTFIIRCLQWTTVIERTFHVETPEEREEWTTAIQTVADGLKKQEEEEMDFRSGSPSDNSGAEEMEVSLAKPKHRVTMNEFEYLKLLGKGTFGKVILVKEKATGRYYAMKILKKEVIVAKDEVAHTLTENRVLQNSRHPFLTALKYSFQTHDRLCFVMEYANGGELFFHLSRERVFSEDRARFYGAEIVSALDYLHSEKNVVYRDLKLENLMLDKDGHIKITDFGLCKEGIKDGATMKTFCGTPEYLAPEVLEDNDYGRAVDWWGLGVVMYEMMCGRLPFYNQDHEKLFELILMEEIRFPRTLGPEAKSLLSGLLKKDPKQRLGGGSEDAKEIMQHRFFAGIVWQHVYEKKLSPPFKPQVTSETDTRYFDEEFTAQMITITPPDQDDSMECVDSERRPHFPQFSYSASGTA

In the case of `COc1ccc2c(CN3CCC(CO)CC3)cc3cc4c(cc3c2c1)OCO4`, the Activity result is “Dose-dependent effect” with CL1-0 [1]; 16.6% in assay [3]; 20.9% in assay [4]; “Dose-dependent effect” in assay [5]; “tde” in [8]; 25.4% in assay [9]. The Activity entry is “Dose-dependent effect” in the assay with CL1-0 [10]; 33.6% in assay [11]; “Dose-dependent effect” in the assay with CL1-0 [12]; 43.8% in assay [15]; 20.4% in assay [16]; 15.1% in assay [17]. Further, the Activity entry in assay [19] is “tde”. For the same compound, the outcome with CL1-0 [2], in the assay on CL1-0 [6], in the assay on CL1-0 [7] and in the assay with CL1-0 [14] was Active. Besides, the result (in assay [13]; with CL1-0 [18]) was inactive.
